For 17 compounds, IC50 results are on record in ChEMBL document CHEMBL1136314, “Biphenyl-based analogues of thiolactomycin, active against Mycobacterium tuberculosis mtFabH fatty acid condensing enzyme” (Bioorg Med Chem Lett, 2003).

Each structure is given as a SMILES string.

The assay has as its target T1, Mycobacterial beta-ketoacyl-[acyl-carrier-protein] synthase III (Mycobacterium tuberculosis, UniProt P9WNG3).
T1 sequence (P9WNG3 whole entry): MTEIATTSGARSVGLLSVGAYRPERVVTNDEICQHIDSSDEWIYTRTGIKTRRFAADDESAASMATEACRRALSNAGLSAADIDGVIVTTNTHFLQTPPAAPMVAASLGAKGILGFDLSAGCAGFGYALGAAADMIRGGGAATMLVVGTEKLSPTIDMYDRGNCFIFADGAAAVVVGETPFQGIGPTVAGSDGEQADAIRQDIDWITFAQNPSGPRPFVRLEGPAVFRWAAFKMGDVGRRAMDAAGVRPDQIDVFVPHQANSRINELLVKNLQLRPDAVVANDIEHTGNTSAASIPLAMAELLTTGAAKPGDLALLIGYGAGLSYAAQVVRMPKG
The experiment in a line: In vitro inhibitory activity against the recombinant Mycobacterium tuberculosis Beta-ketoacyl-ACP synthase III mtFabH condensing enzyme. Details: species or system H37Rv. The procedure, abridged:
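Direct end-point scintillation proximity assay with E. coli-expressed recombinant mtFabH (1.0 nM), biotinylated malonyl-ecACP, and myristoyl-CoA in 100 mM sodium phosphate with 0.01% CHAPS and 1 mM DTT. Compounds in DMSO were tested from 500 down to 0.98. After a 5-min 30 °C preincubation, [3H]myristoyl-CoA was added and reacted 20 min at 30 °C. Ethanol quench, streptavidin beads, bead-bound radioactivity counted, IC50 derived.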
As to `CC1=C(O)C(C)(Cc2cc(F)cc(F)c2)SC1=O` (configuration not stated), the IC50 was found to be 263 µM.

With `CC1=C(O)C(C)(Cc2ccc(-c3ccc(CO)cc3)cc2)SC1=O` (configuration not stated), the 50% inhibitory concentration (IC50) worked out at 19 µM.

Regarding `CC1=C(O)C(C)(Cc2ccc(-c3ccc(C=O)cc3)cc2)SC1=O` (configuration not stated), the IC50 came to 29 µM.

Turning to `COc1cccc(CC2(C)SC(O)=C(C)C2=O)c1` (configuration not stated), the IC50 is over 500 µM.

In the case of `CC1=C(O)C(C)(Cc2ccc(-c3ccc(C(C)(C)C)cc3)cc2)SC1=O` (configuration not stated), the half-maximal inhibitory concentration (IC50) is 25 µM.

With `CC1=C(O)C(C)(Cc2ccc(-c3ccc(C)cc3)cc2)SC1=O` (configuration not stated), the IC50 amounted to 52 µM.

With `CC1=C(O)C(C)(Cc2ccccc2)SC1=O` (configuration not stated), the 50% inhibitory concentration (IC50) was over 250 µM.

On to `CC1=C(O)C(C)(Cc2ccc(I)cc2)SC1=O` (configuration not stated), for which the IC50 turned out to be 153 µM.

For `CC(=O)Nc1cccc(-c2ccc(CC3(C)SC(O)=C(C)C3=O)cc2)c1` (configuration not stated), the IC50 amounted to 119 µM.

`CC1=C(O)C(C)(Cc2ccc(-c3ccc(COCc4ccccc4)cc3)cc2)SC1=O` (configuration not stated): the IC50 came out at 17 µM.

`CC1=C(O)C(C)(Cc2ccc(F)cc2F)SC1=O` (configuration not stated): the IC50 amounted to 246 µM.

For the compound `CC1=C(O)C(C)(Cc2cccc(Oc3ccccc3)c2)SC1=O` (configuration not stated), the IC50 was found to be 52 µM.

As to `CC1=C(O)C(C)(Cc2cccc(-c3ccccc3)c2)SC1=O` (configuration not stated), the IC50 is 215 µM.

For the compound `COc1ccc(CC2(C)SC(O)=C(C)C2=O)cc1` (configuration not stated), the IC50 came out at 155 µM.

On to `CC1=C(O)C(C)(Cc2ccc(C(C)(C)C)cc2)SC1=O` (configuration not stated), for which the IC50 was determined as 43 µM.

For the compound `CC1=C(O)C(C)(Cc2ccc(-c3ccccc3)cc2)SC1=O` (configuration not stated), the concentration for half-maximal inhibition (IC50) came to 51 µM.

Turning to `CC1=C(O)C(C)(Cc2ccc(C)cc2)SC1=O` (configuration not stated), the IC50 worked out at 112 µM.

In general, IC50 refers to the midpoint of a concentration-inhibition curve.
